Data on 12 compounds can be found in ChEMBL document CHEMBL3286155, “Tricyclic pyrazoles. Part 6. Benzofuro[3,2-c]pyrazole: a versatile architecture for CB2 selective ligands” (Eur J Med Chem, 2014).

The species named for one assay is Mus musculus. Kind of assay: Selectivity ratio of Ki for CB1 receptor in CD1 mouse cerebellum-less brain homogenate to Ki for CB2 receptor in CD1 mouse spleen homogenate. In kind it is tissue-based. The method, boiled down:
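Ki measured in two assays. CB1 used male CD1 mouse brain (minus cerebellum) membranes and CB2 used spleen membranes, each with 0.5-1.0 nM [3H]-CP-55,940 for 1 h at 30 °C in TME buffer pH 7.4. IC50 converted by Cheng-Prusoff. Each Ki comes from five independent triplicate experiments, and the line is the ratio of the two Ki values.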

The target in assay [1] is Cannabinoid receptor 2 (Homo sapiens) (UniProt P34972). The experiment in a line: Intrinsic activity at CB2 receptor in human HL60 cells assessed as upregulation of phosphorylated ERK1/2 expression at 50 nM after 15 mins by Western blotting analysis relative to control. It is filed as cell-based. To be noted: HL-60. The method, boiled down: (§1)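 HL-60 human promyelocytic leukaemia cells were treated for 15 min with compounds in culture medium with 1% DMSO. Cells were pelleted, washed in PBS and lysed at 4 °C. Phospho-ERK1/2 in total extracts was detected by western blot with anti-phospho-ERK1/2 clone AW39R and chemiluminescence. Results expressed as mean percentage of vehicle (100%) ± SEM.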
Cannabinoid receptor 2 (Homo sapiens), sequence (P34972 whole entry): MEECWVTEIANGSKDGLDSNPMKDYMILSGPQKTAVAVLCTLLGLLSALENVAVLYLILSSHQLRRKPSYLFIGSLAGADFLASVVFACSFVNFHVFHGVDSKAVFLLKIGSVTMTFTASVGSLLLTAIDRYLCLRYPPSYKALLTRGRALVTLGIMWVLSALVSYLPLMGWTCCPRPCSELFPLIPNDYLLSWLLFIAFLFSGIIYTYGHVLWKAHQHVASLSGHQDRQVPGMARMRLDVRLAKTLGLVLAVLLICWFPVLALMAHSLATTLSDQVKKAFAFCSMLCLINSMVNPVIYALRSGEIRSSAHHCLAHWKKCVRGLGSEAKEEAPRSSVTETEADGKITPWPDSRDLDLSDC
(In western blotting, separated proteins are transferred to a membrane and probed.)

Assay [2] shares this target. Kind of assay: Intrinsic activity at CB2 receptor in human HL60 cells assessed as upregulation of phosphorylated ERK1/2 expression at 50 nM after 15 mins by Western blotting analysis in presence of CB2 receptor antagonist AM630. In kind it is cell-based. To be noted: HL-60. The method, boiled down:
(§2)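 HL-60 cells were pre-treated 5 min with CB2 antagonist AM630 (75 nM), then exposed 15 min to agonist in medium with 1% DMSO. Phospho-ERK1/2 in cell lysates was measured by western blot with anti-phospho-ERK1/2 clone AW39R. Controls were AM630 alone and agonist without pre-treatment. Results given as mean percentage of vehicle (100%) ± SEM.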

The next assay has as its target Cannabinoid receptor 2 (Mus musculus, UniProt P47936). Kind of assay: Displacement of [3H]-CP-55,940 from CB2 receptor in CD1 mouse spleen homogenate after 1 hr by liquid scintillation counting analysis. In kind it is tissue-based. The method, boiled down:
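Male CD1 mice killed by cervical dislocation; spleen homogenised in 20 vol ice-cold TME buffer (50 mM Tris-HCl, 1 mM EDTA, 3.0 mM MgCl2, pH 7.4), spun 1086 × g then 45,000 × g. Membranes incubated with 0.5–1.0 nM [3H]CP-55,940, 1 h, 30 °C, with 5 mg/mL fatty-acid-free BSA; nonspecific binding defined with CP-55,940. Filtration stop. Triplicates, five independent assays. Sigmoid fit for IC50, then Cheng-Prusoff Ki.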
In general terms: Loss of bound radioactivity is the signal in a displacement assay; it reports binding, not function.

In another assay the target is Cannabinoid receptor 1 (Mus musculus, UniProt P47746). Kind of assay: Displacement of [3H]-CP-55,940 from CB1 receptor in CD1 mouse cerebellum-less brain homogenate after 1 hr by liquid scintillation counting analysis. In kind it is tissue-based. The method, boiled down:
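Membranes from brain (minus cerebellum) of male CD1 mice, homogenised in ice-cold TME buffer (50 mM Tris-HCl, 1 mM EDTA, 3.0 mM MgCl2, pH 7.4), incubated with 0.5-1.0 nM [3H]-CP-55,940 for 1 h at 30 °C with fatty acid-free BSA. Non-specific binding defined with CP-55,940. Filtration, then scintillation counting. Triplicates in five independent assays; IC50 from sigmoid fit, converted to Ki by Cheng-Prusoff.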

Assay [3] has as its target Cannabinoid receptor 2 (Homo sapiens) (UniProt P34972). The experiment in a line: Intrinsic activity at CB2 receptor in human HL60 cells assessed as upregulation of phosphorylated ERK1/2 expression at 5 nM after 15 mins by Western blotting analysis relative to control. To be noted: HL-60. In kind it is cell-based. The method, boiled down:
as §1

Assay [4] shares this target. Kind of assay: Intrinsic activity at CB2 receptor in human HL60 cells assessed as upregulation of phosphorylated ERK1/2 expression at 5 nM after 15 mins by Western blotting analysis in presence of CB2 receptor antagonist AM630. In kind it is cell-based. To be noted: HL-60. The method in brief: as §2
The target is the same in assay [5]. Kind of assay: Intrinsic activity at CB2 receptor in human HL60 cells assessed as upregulation of phosphorylated ERK1/2 expression at 75 nM after 15 mins by Western blotting analysis relative to control. To be noted: HL-60. In kind it is cell-based. The method, boiled down:
as §1

Assay [6] shares this target. The experiment in a line: Intrinsic activity at CB2 receptor in human HL60 cells assessed as upregulation of phosphorylated ERK1/2 expression at 75 nM after 15 mins by Western blotting analysis in presence of CB2 receptor antagonist AM630. It is filed as cell-based. To be noted: HL-60. The method in brief:
as §2

The target is the same in assay [7]. Kind of assay: Intrinsic activity at CB2 receptor in human HL60 cells assessed as upregulation of phosphorylated ERK1/2 expression at 10 nM after 15 mins by Western blotting analysis relative to control. It is filed as cell-based. The settings on record: HL-60. The method, boiled down:
as §1

Assay [8] shares this target. Kind of assay: Intrinsic activity at CB2 receptor in human HL60 cells assessed as upregulation of phosphorylated ERK1/2 expression at 10 nM after 15 mins by Western blotting analysis in presence of CB2 receptor antagonist AM630. It is filed as cell-based. The settings on record: HL-60. The method in brief:
as §2

For a further assay, the species on record is Homo sapiens. Kind of assay: Selectivity ratio of Ki for CB1 receptor (unknown origin) to Ki for CB2 receptor (unknown origin).

Molecules are shown by their SMILES. Activity calls are given as the source filed them. The rule behind the calls is not given here.

Cannabinoid receptor 1, sequence (P47746 whole entry): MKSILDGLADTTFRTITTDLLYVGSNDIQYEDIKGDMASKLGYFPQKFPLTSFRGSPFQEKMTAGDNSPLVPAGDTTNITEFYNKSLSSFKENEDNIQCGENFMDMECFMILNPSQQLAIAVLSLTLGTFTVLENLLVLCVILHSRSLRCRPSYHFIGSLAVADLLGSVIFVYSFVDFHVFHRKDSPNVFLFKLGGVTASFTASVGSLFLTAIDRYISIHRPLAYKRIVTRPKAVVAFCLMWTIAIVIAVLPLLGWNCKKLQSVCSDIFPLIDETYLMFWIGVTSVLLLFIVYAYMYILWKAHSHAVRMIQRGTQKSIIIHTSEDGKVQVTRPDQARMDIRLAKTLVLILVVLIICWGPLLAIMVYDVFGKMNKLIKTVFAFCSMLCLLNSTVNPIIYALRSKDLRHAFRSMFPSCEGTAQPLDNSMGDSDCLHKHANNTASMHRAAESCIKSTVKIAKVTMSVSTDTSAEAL
Cannabinoid receptor 2, sequence (P47936 whole entry): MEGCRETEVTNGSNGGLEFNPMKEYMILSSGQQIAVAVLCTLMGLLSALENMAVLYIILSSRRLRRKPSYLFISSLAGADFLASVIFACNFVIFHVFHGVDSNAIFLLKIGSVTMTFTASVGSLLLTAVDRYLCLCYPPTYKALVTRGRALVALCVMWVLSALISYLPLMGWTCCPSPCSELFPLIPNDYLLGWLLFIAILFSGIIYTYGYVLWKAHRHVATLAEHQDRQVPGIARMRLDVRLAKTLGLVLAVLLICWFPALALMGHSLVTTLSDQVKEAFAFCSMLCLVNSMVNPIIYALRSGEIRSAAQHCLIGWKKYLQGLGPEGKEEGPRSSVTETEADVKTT

In the case of `Cc1ccc2c(c1)oc1c(C(=O)NC3CCCCC3)nn(-c3ccc(Cl)cc3Cl)c12`, in the assay listed under Mus musculus, the Ratio Ki came to 79.9. Further, the Intrinsic activity in assay [1] worked out at 196%. Moreover, the Intrinsic activity result in assay [2] is “inactive”.

As for `Cc1ccc2c(c1)oc1c(C(=O)NC3C4CC5CC(C4)CC3C5)nn(-c3ccc(Cl)cc3Cl)c12` (stereo not given), the Ratio Ki in the assay listed under Mus musculus worked out at 30.7. In addition, in assay [1], the Intrinsic activity came out at 187%. In [2], the Intrinsic activity result is “inactive”.

As to `Cc1ccc2c(c1)oc1c(C(=O)NN3CCCCC3)nn(-c3ccc(Cl)cc3Cl)c12`, the Ratio Ki in the assay listed under Mus musculus is 139. The Intrinsic activity in [1] came to 205%. In addition, in assay [2], the Intrinsic activity result is “inactive”.

With `Cc1ccc2c(c1)oc1c(C(=O)N[C@@H]3C[C@H](C)CC[C@H]3C(C)C)nn(-c3ccc(Cl)cc3Cl)c12`, the Ki at Cannabinoid receptor 2 was determined as 2.3 nM; at Cannabinoid receptor 1, 38.2 nM. For the same compound, the Ratio Ki in the assay listed under Mus musculus was 16.6. Moreover, the Intrinsic activity in assay [3] is 193%. Further, in assay [4], the Intrinsic activity result was “inactive”.

Consider `Cc1ccc2c(c1)oc1c(C(=O)NN3CCOCC3)nn(-c3ccc(Cl)cc3Cl)c12`, for which the Ratio Ki in the assay listed under Mus musculus is 108. In assay [5], the Intrinsic activity came to 178%. For the same compound, the Intrinsic activity result in assay [6] was “inactive”.

Consider `Cc1ccc2c(c1)oc1c(C(=O)N[C@@H]3CC4CC([C@H]3C)C4(C)C)nn(-c3ccc(Cl)cc3Cl)c12` (stereo not given in full), for which the results for the inhibition constant (Ki) on Cannabinoid receptor 2 and at Cannabinoid receptor 1 were 3.7 nM and 2400 nM, respectively. The Ratio Ki in the assay listed under Mus musculus came out at 648. Besides, in assay [3], the Intrinsic activity is 205%. The Intrinsic activity entry in assay [4] is “inactive”.

On to `Cc1ccc2c(c1)oc1c(C(=O)N[C@H]3C4(C)CCC(C4)C3(C)C)nn(-c3ccc(Cl)cc3Cl)c12` (stereo not given in full), for which the Ki on Cannabinoid receptor 2 was 2.5 nM; at Cannabinoid receptor 1, 257 nM. Further, the Ratio Ki in the assay filed under Mus musculus was found to be 103. Further, in [7], the Intrinsic activity turned out to be 200%. Besides, the Intrinsic activity result in assay [8] was “inactive”.

Consider `Cc1ccc2c(c1)oc1c(C(=O)NN3CCCC3)nn(-c3ccc(Cl)cc3Cl)c12`, for which, in the assay listed under Mus musculus, the Ratio Ki amounted to 92.3. The Intrinsic activity in assay [5] stood at 185%. Moreover, in assay [6], the Intrinsic activity result is “inactive”.

On to `Cc1ccc2c(c1)oc1c(C(=O)NC34CC5CC(CC(C5)C3)C4)nn(-c3ccc(Cl)cc3Cl)c12`, for which the Ratio Ki in the assay filed under Mus musculus came out at 13. Further, the Intrinsic activity in assay [5] came to 175%. In addition, the Intrinsic activity result in assay [6] is “inactive”.

As for `Cc1c(C(=O)c2cccc3ccccc23)c2cccc3c2n1[C@H](CN1CCOCC1)CO3`, in assay [5], the Intrinsic activity turned out to be 190%.

In the case of `Cc1ccc2c(c1)Cc1c(C(=O)NN3CCCCC3)nn(-c3ccc(Cl)cc3Cl)c1-2`, the Ratio Ki in the assay filed under Homo sapiens is 9810.

As for `Cc1ccc2c(c1)oc1c(C(=O)N[C@H]3CC4CC[C@]3(C)C4(C)C)nn(-c3ccc(Cl)cc3Cl)c12`, the values for the Ki at Cannabinoid receptor 2 and on Cannabinoid receptor 1 were 3.5 nM and 469 nM, respectively. Moreover, in the assay listed under Mus musculus, the Ratio Ki was 134. Moreover, in assay [7], the Intrinsic activity is 189%. In addition, in [8], the Intrinsic activity entry is “inactive”.

As usually defined, the Ki is a dissociation constant, usually derived from enzyme kinetics or from competition with a known ligand.
